# From PubChem
# GSTO1 inh = blocks human GSTO1 in RBBP9 counter-screen; actives 1.1% (n = 300,000); recombinant GSTO1, activity-based probe fluorescence polarization; inhibition, % at 5.96 µM; P78417;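 active = inhibition above the campaign mean inhibition plus 3 SD, cut at about 35% in these data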;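 note: 0% = GSTO1-1 with DMSO and 100% = wells lacking GSTO1-1 enzyme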
# PAD4 FP inh = blocks human protein arginine deiminase 4; Q9UM07; recombinant PAD4, RCA probe fluorescence polarization; inhibition, % at 6.36 µM; actives 0.41% (n = 330,000); AID 485272;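 active = percent inhibition above a cutoff equal to the mean of all tested compounds plus 3 SD, cut at about 15% in these data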;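 note: 0% = PAD4 with RCA probe and DMSO and 100% = probe without PAD4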
# Target sequence (Q9UM07 whole entry, looked up): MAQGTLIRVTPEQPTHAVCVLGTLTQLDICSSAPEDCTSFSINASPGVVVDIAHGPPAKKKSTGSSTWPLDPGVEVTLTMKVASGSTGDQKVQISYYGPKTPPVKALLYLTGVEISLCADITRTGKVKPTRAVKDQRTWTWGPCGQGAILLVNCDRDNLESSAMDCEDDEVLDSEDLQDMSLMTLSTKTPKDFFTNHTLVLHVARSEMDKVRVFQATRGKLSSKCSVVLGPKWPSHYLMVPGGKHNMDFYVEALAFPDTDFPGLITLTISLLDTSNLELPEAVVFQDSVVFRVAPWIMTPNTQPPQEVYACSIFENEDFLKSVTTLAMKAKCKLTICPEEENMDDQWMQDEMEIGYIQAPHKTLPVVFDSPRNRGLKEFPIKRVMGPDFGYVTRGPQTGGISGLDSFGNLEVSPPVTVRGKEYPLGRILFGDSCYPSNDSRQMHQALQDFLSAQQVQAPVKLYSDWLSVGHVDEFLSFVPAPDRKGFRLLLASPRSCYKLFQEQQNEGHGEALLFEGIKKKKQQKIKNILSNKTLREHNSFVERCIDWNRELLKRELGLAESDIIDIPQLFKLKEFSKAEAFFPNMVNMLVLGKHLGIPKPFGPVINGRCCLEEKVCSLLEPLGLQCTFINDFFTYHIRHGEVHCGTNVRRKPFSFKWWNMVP
# TDP2 absorb = TDP2 (human) inhibition, absorbance primary screen. recombinant TDP2, T5PNP hydrolysis, p-nitrophenol absorbance 415 nm. inhibition, % at 12.8 µM. actives 0.34% (n = 370,000);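 active = inhibition above the mean of all tested compounds plus 3 SD, set per campaign, cut at about 25% in these data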;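 note: 0% = DMSO with enzyme and 100% = buffer with substrate but no TDP2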
#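 Test system: Human TDP2 enzyme | Reagent: 5 mM T5PNP | Compound dosing: 12.8 µM single point, 1% DMSO | Incubation: Enzyme reaction with compound for 2 h at 37 °C | Technique: p-Nitrophenol epi absorbance | Read-out: % inhibition relative to enzyme-containing and enzyme-free wells | Benchmarks: High control without enzyme, low control DMSO plus TDP2 | Replicates: Singlicate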
# Apaf-1 inh = human Apaf-1 inhibition. actives 0.71% (n = 330,000). O14727. reconstituted apoptosome caspase-3 activity, DEVD-Rh110 fluorescence. inhibition, % at 20 µM; active = inhibition of at least 40% at 20 µM;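 note: plate controls were DMSO wells for no effect and DEVD-CHO caspase inhibitor wells for full effect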
#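 System: reconstituted apoptosome with Apaf-1, cytochrome c, caspase-9, procaspase-3, dATP; Signal: Rh110 fluorescence intensity; Schedule: 30 min compound preincubation, 50 min activation, room temperature; Reagent: cytochrome c trigger plus (Z-DEVD)2-Rh110 caspase-3 substrate.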
# CTSL1 counter = blocks F. hepatica cathepsin L1 in PFM18AAP counter-screen; AID 1906; inhibition, % at 5.96 µM; actives 0.49% (n = 300,000); recombinant F. hepatica cathepsin L1, Z-Leu-Arg-MCA fluorescence;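 active = inhibition above the mean of all tested compounds plus 3 SD, set per screening campaign, cut at about 17% in these data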;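 note: 0% = plate median of test compound wells and 100% = 1 µM Z-Phe-Ala-diazomethylketone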
# Apaf-1 inh conf = Apaf-1 inhibition, single-dose confirmed; inhibition, % at 20 µM; shares compounds with Apaf-1 inh; actives 25% (n = 1,800); reconstituted apoptosome, caspase-3 DEVD-Rh110 fluorescence; AID 504614;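 active = mean inhibition of at least 40% at 20 µM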;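 note: plate controls were DMSO wells for no effect and DEVD-CHO caspase inhibitor control wells for full effect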
# Rh110 quench = counter-screen for Apaf-1 inhibitors: fluorescence interference; shares compounds with Apaf-1 inh; Rh110 fluorescence interference, quenched caspase reaction; activation (fluorescence interference), % at 20 µM; 1,800 tested, under 10 active;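 active = signal rise of 40% or more at 20 µM, treated as a fluorescence artifact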
# Apaf1 inh interf = shows fluorescence interference in the Apaf-1 inhibitor assay format; fluorescence interference counterscreen, Apaf-1 assay format; shares compounds with Apaf-1 inh; 460 tested, under 10 active; IC50, µM; AID 588538; call rule not given here
# Numbers without * were called inactive; · = not tested or not shown. Rows were chosen to be rich in hits. Some 1.8% of all compounds tested hit in one or more screens of this group.
SMILES,GSTO1 inh,PAD4 FP inh,TDP2 absorb,Apaf-1 inh,CTSL1 counter,Apaf-1 inh conf,Rh110 quench,others
Cn1c(SCC(=O)Nc2ccc3nc(SCC(=O)N4CCCC4)sc3c2)nnc1-c1ccccc1,-5.2,1.1,4.6,65.8*,0.7,11.7,-2.4,
CCCCCc1cc(=O)oc2c(C(CCN3CCCC(C)C3)c3ccc(N(C)C)cc3)c(OC)cc(OC)c12 (stereo not given),3.7,1.4,·,68.0*,-0.5,38.2,10.1,
CC(=O)c1ccc(NC(=O)C(C)N2CCN(C/C=C/c3ccccc3)CC2)cc1 (stereo not given),4.5,-3.2,-5.8,8.6,-6.2,·,·,
Cc1ccc(S(=O)(=O)Nc2ccc3c(c2)CC(=O)N([C@H](C)CO)C[C@@H](C)[C@H](CN(C)Cc2ccc(-c4ccccc4)cc2)O3)cc1,·,2.6,·,41.0*,·,-2.0,7.2,
COC(=O)c1nn(-c2ccc(OC)cc2)c(=O)cc1NN,31.9,-10.6,-3.3,42.2*,3.5,37.2,3.5,
COc1cccc2sc3cc(C#CC4(O)CCCCC4)ccc3c(=O)c12,·,-4.5,-18.1,40.1*,·,27.1,2.6,
O=C(Nc1cccc(F)c1)OCCN1CCCC12CCC(c1ccccc1)CC2 (stereo not given),·,·,0.8,·,·,·,·,
COc1ccc(NC(=O)c2sc(NC(=O)COc3ccccc3)nc2C)cc1,2.6,-1.6,-0.4,3.4,0.4,·,·,
c1cc2cn[nH]c2cc1NC1CCCCCC1,13.1,-7.3,14.2,52.8*,2.7,67.9*,6.9,Apaf1 inh interf=>100
O=C(CCl)N=c1sccn1Cc1cccc2ccccc12,·,·,6.8,·,·,·,·,
CC(C)(C)NC(=O)NC(=O)CN1CCCCCCC1,-14.5,-4.1,-5.3,13.5,-0.1,·,·,
C#CCOCCOCCOCCNc1nc(N2CCN(C(=O)[C@H]([C@@H](C)CC)n3cc([C@@H](N)CO)nn3)CC2)nc(N2CCN(C(=O)[C@H](Cc3ccc(O)cc3)n3cc([C@@H](N)C(C)CC)nn3)CC2)n1 (stereo not given in full),-1.7,-5.7,·,-2.1,1.5,·,·,
Brc1ccc(-c2cn3nc4c(nc3n2)CCCC4)cc1,6.9,-11.4,6.4,41.2*,-2.7,31.9,7.0,
CCC[C@@H](CN1CCC[C@H]1CN1C(N)=NC[C@H]1C(C)C)N1C[C@@H](Cc2ccccc2)N(CCCC2CCCC2)C1=N,·,-2.6,-7.1,45.6*,·,13.0,-0.1,
COc1ccccc1CCn1cnc(-c2ccc(OC)c(OC)c2)c1CC(C)C,·,·,-4.1,·,·,·,·,
COc1ccc(OC)c(S(=O)(=O)N2CCCCC2C(=O)N2CCCN(C)CC2)c1 (stereo not given),·,·,-2.5,·,·,·,·,
Cc1ccc(C(=O)c2coc3c2C(=O)C(=O)c2ccccc2-3)cc1,19.5,3.2,21.6,18.4,-1.0,·,·,
COc1cc(C2CC=C(C(=O)O)C(c3ccccc3F)N2S(=O)(=O)c2ccc(C)cc2)cc(OC)c1OC (stereo not given),·,·,-4.3,·,·,·,·,
COc1ccc(Br)cc1C=NNC(=O)c1ccncc1,·,·,-4.1,·,·,·,·,
CSc1ccc(-c2csc(N3CCC(C(N)=O)CC3)n2)cc1,·,·,16.4,·,·,·,·,
COC(=O)[C@]12C[C@H](CC(=O)N3CCOCC3)C(=O)N(CCC3=CCCCC3)C1=C[C@H](C1CCCC1)O[C@@H]2C,·,·,5.6,·,·,·,·,
Cc1ccc(NC(=S)Nc2cccc3cnccc23)cc1,12.6,-13.9,8.2,96.2*,1.0,19.5,-1.4,
COC(=O)[C@]12C[C@H](CC(=O)NCc3cccc4ccccc34)C(=O)N(Cc3ccc4c(c3)OCO4)C1=C[C@H](C(C)C)O[C@@H]2C1CC1,·,·,-7.2,·,·,·,·,
COC(=O)CN(C#N)c1nc(NCc2ccccc2)nc(OC)n1,·,·,-9.3,10.3,·,·,·,
COc1cc(Cn2c(N)c(C#N)c3nc4ccccc4nc32)cc(OC)c1,13.5,-14.8,-11.8,57.9*,0.1,17.5,3.7,
SMILES,GSTO1 inh,PAD4 FP inh,TDP2 absorb,Apaf-1 inh,CTSL1 counter,Apaf-1 inh conf,Rh110 quench,others
COc1ccc(-c2nc(/C=C3\C(C)=Nc4ccccc43)c(O)o2)cc1,0.8,-5.3,8.2,-1.7,13.0,·,·,
C[C@@H]1OC(C2CCCCC2)N(C)[C@H]2C[C@H]3c4cc(N5CCOCC5)ccc4CCN3C[C@@H]12 (stereo not given in full),·,·,0.4,·,·,·,·,
O=C1C2=C(c3ccccc31)[N+](=O)[C@@H]1CCCC[C@@H]1N2[O-],26.5,-11.2,17.2,74.5*,-1.5,65.6*,-7.1,Apaf1 inh interf=>100
CC(=O)c1cc(-c2ccccc2)n(CC(=O)NCc2ccccc2Cl)c1C,·,·,7.6,·,·,·,·,
COCCCNC(=O)C[C@H]1C[C@@]2(C(=O)OC)C(=C[C@H](C(C)C)O[C@@H]2C2CC2)N(Cc2cccc3ccccc23)C1=O,·,·,10.8,·,·,·,·,
NS(=O)(=O)c1ccc2c(c1)C1C=CCC1C(C1CC=CCC1)N2 (stereo not given),36.5*,-7.2,8.9,46.7*,2.6,21.2,0.3,
COc1ccc(Oc2ccc(C(F)(F)F)cc2NC(=O)c2ccc(F)cc2)cc1,-6.0,-5.2,-5.1,9.9,2.1,·,·,
COc1ccc(CNC(=O)O[C@H]2CC[C@@]34CCCN3C(=O)CCC[C@H]4[C@H]2C)cc1,·,·,-1.2,·,·,·,·,
COc1ccc(CCN(C)C(=O)c2cccc(S(=O)(=O)NCc3ccccc3)c2)cc1OC,3.3,4.1,-5.3,56.7*,1.9,37.7,5.5,
Cn1ccc2cc3c(cc21)CCN3C(=O)Nc1cccnc1,6.0,1.9,5.7,66.0*,2.5,15.3,4.6,
COc1ccccc1-c1sc2cc3c(cc2c1-c1ccc(OCCN2CCCCC2)cc1)OCO3,·,-2.5,-12.4,59.4*,·,8.5,1.3,
O=C(CSc1nc2ccccc2o1)NN=C/C=C/c1ccccc1,·,·,-9.8,·,·,·,·,
COc1ccc(C(CNC(=O)c2cccc(NS(=O)(=O)c3ccccc3)c2)N(C)C)cc1 (stereo not given),2.9,2.0,0.1,3.2,1.0,·,·,
O=C(COC(=O)c1ccccc1SCC(=O)N1CCCC1)NC1CCS(=O)(=O)C1 (stereo not given),5.3,2.0,-13.7,3.5,-1.0,·,·,
CCN1/C(=C/C=C/c2sc3ccccc3[n+]2CC)Sc2ccccc21,-167.7,-112.0,·,89.8*,7.5,50.7*,16.5,Apaf1 inh interf=>100
O=C1c2ccccc2C(=O)C1c1ccc(Cl)cc1,5.5,-1.3,0.7,7.4,-2.9,·,·,
COc1ccc([C@H]2OC(=O)C[C@H]2C(=O)N2CCCCC2)cc1OC,·,·,-2.8,·,·,·,·,
CSc1nc(N(C)C)nc(N(C#N)CCOC(C)=O)n1,6.0,-1.3,-1.3,1.9,-3.9,·,·,
CCOC(=O)C1=C(C(=O)OCC)C2N(Cc3ccc(C#N)cc3)c3ccccc3[C@@]23C[C@@H](C(=O)OC)N(S(=O)(=O)c2ccccc2)C3=N1 (stereo not given in full),·,·,0.6,·,·,·,·,
O=C(NNc1cc(N2CCCC2)nc(N2CCCC2)n1)c1ccc([N+](=O)[O-])cc1,15.2,4.8,9.7,97.6*,-3.6,75.7*,7.8,Apaf1 inh interf=>100
CCCN(CC(=O)Nc1ccccc1C)C(=O)C1CCCN(C(=O)c2ccc(Cl)cc2)C1 (stereo not given),·,3.3,-4.8,48.4*,·,31.7,-4.2,
